Results from ChEMBL document CHEMBL1129566 (J Med Chem, 1996).
≈ marks a conversion by molar mass, not a printed value.

tested on: Citrobacter freundii; assay: In vitro minimum inhibitory concentration required to produce antibacterial activity against Citrobacter freundii 902; format: functional
Procedure, shortened: (§1)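 Two-fold agar dilution on Mueller-Hinton agar. Overnight broth cultures diluted in fresh broth to […]; 10⁴ CFU/spot applied by inoculating apparatus onto plates with graded drug concentrations. Incubated 18 h at 37 °C; MIC taken as the lowest concentration giving complete growth inhibition.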

MIC [µg/mL] | SMILES
2 (≈ 3.42 µM) | COc1cccc(CN2CC/C(=C\C3=C(C(=O)O)N4C(=O)[C@@H](NC(=O)/C(=N\O)c5csc(N)n5)[C@H]4SC3)C2=O)c1
4 (≈ 6.64 µM) | CC(C)CO/N=C(\C(=O)N[C@@H]1C(=O)N2C(C(=O)O)=C(/C=C3\CCN(CC(F)(F)F)C3=O)CS[C@H]12)c1csc(N)n1
2 (≈ 3.41 µM) | C=CCO/N=C(\C(=O)N[C@@H]1C(=O)N2C(C(=O)O)=C(/C=C3\CCN(CC(F)(F)F)C3=O)CS[C@H]12)c1csc(N)n1
2 (≈ 3.83 µM) | Nc1nc(/C(=N/O)C(=O)N[C@@H]2C(=O)N3C(C(=O)O)=C(/C=C4\CCN(CC(=O)O)C4=O)CS[C@H]23)cs1
0.5 (≈ 1.08 µM) | Nc1nc(/C(=N/O)C(=O)N[C@@H]2C(=O)N3C(C(=O)O)=C(/C=C4\CCNC4=O)CS[C@H]23)cs1
1 (≈ 1.9 µM) | Nc1nc(/C(=N/O)C(=O)N[C@@H]2C(=O)N3C(C(=O)O)=C(/C=C4\CN(c5ccccc5)C4=O)CS[C@H]23)cs1

SMILES | MIC [µg/mL]
C=CC1=C(C(=O)O)N2C(=O)[C@@H](NC(=O)/C(=N\O)c3csc(N)n3)[C@H]2SC1 | 8 (≈ 20.2 µM)

tested on: Escherichia coli; assay: In vitro minimum inhibitory concentration required to produce antibacterial activity against Escherichia coli 25922; format: functional; procedure, shortened: as §1

MIC [µg/mL] | SMILES
2 (≈ 3.42 µM) | COc1cccc(CN2CC/C(=C\C3=C(C(=O)O)N4C(=O)[C@@H](NC(=O)/C(=N\O)c5csc(N)n5)[C@H]4SC3)C2=O)c1
2 (≈ 3.32 µM) | CC(C)CO/N=C(\C(=O)N[C@@H]1C(=O)N2C(C(=O)O)=C(/C=C3\CCN(CC(F)(F)F)C3=O)CS[C@H]12)c1csc(N)n1
1 (≈ 1.7 µM) | C=CCO/N=C(\C(=O)N[C@@H]1C(=O)N2C(C(=O)O)=C(/C=C3\CCN(CC(F)(F)F)C3=O)CS[C@H]12)c1csc(N)n1
0.12 (≈ 0.23 µM) | Nc1nc(/C(=N/O)C(=O)N[C@@H]2C(=O)N3C(C(=O)O)=C(/C=C4\CCN(CC(=O)O)C4=O)CS[C@H]23)cs1
≤ 0.06 | Nc1nc(/C(=N/O)C(=O)N[C@@H]2C(=O)N3C(C(=O)O)=C(/C=C4\CCNC4=O)CS[C@H]23)cs1
1 (≈ 1.9 µM) | Nc1nc(/C(=N/O)C(=O)N[C@@H]2C(=O)N3C(C(=O)O)=C(/C=C4\CN(c5ccccc5)C4=O)CS[C@H]23)cs1

SMILES | MIC [µg/mL]
C=CC1=C(C(=O)O)N2C(=O)[C@@H](NC(=O)/C(=N\O)c3csc(N)n3)[C@H]2SC1 | 0.25 (≈ 0.632 µM)

tested on: Enterococcus faecalis; assay: In vitro minimum inhibitory concentration required to produce antibacterial activity against Enterococcus faecalis ATCC 29212; format: functional; procedure, shortened: as §1

MIC [µg/mL] | SMILES
1 (≈ 1.71 µM) | COc1cccc(CN2CC/C(=C\C3=C(C(=O)O)N4C(=O)[C@@H](NC(=O)/C(=N\O)c5csc(N)n5)[C@H]4SC3)C2=O)c1
16 (≈ 26.6 µM) | CC(C)CO/N=C(\C(=O)N[C@@H]1C(=O)N2C(C(=O)O)=C(/C=C3\CCN(CC(F)(F)F)C3=O)CS[C@H]12)c1csc(N)n1
32 (≈ 54.6 µM) | C=CCO/N=C(\C(=O)N[C@@H]1C(=O)N2C(C(=O)O)=C(/C=C3\CCN(CC(F)(F)F)C3=O)CS[C@H]12)c1csc(N)n1
8 (≈ 15.3 µM) | Nc1nc(/C(=N/O)C(=O)N[C@@H]2C(=O)N3C(C(=O)O)=C(/C=C4\CCN(CC(=O)O)C4=O)CS[C@H]23)cs1
2 (≈ 4.31 µM) | Nc1nc(/C(=N/O)C(=O)N[C@@H]2C(=O)N3C(C(=O)O)=C(/C=C4\CCNC4=O)CS[C@H]23)cs1
0.25 (≈ 0.475 µM) | Nc1nc(/C(=N/O)C(=O)N[C@@H]2C(=O)N3C(C(=O)O)=C(/C=C4\CN(c5ccccc5)C4=O)CS[C@H]23)cs1

SMILES | MIC [µg/mL]
C=CC1=C(C(=O)O)N2C(=O)[C@@H](NC(=O)/C(=N\O)c3csc(N)n3)[C@H]2SC1 | 16 (≈ 40.5 µM)

tested on: Enterobacter cloacae; assay: In vitro minimum inhibitory concentration required to produce antibacterial activity against Enterobacter cloacae 908SSI; format: functional; procedure, shortened: as §1

MIC [µg/mL] | SMILES
4 (≈ 6.84 µM) | COc1cccc(CN2CC/C(=C\C3=C(C(=O)O)N4C(=O)[C@@H](NC(=O)/C(=N\O)c5csc(N)n5)[C@H]4SC3)C2=O)c1
4 (≈ 6.64 µM) | CC(C)CO/N=C(\C(=O)N[C@@H]1C(=O)N2C(C(=O)O)=C(/C=C3\CCN(CC(F)(F)F)C3=O)CS[C@H]12)c1csc(N)n1
4 (≈ 6.82 µM) | C=CCO/N=C(\C(=O)N[C@@H]1C(=O)N2C(C(=O)O)=C(/C=C3\CCN(CC(F)(F)F)C3=O)CS[C@H]12)c1csc(N)n1
8 (≈ 15.3 µM) | Nc1nc(/C(=N/O)C(=O)N[C@@H]2C(=O)N3C(C(=O)O)=C(/C=C4\CCN(CC(=O)O)C4=O)CS[C@H]23)cs1
0.5 (≈ 1.08 µM) | Nc1nc(/C(=N/O)C(=O)N[C@@H]2C(=O)N3C(C(=O)O)=C(/C=C4\CCNC4=O)CS[C@H]23)cs1
2 (≈ 3.8 µM) | Nc1nc(/C(=N/O)C(=O)N[C@@H]2C(=O)N3C(C(=O)O)=C(/C=C4\CN(c5ccccc5)C4=O)CS[C@H]23)cs1

SMILES | MIC [µg/mL]
C=CC1=C(C(=O)O)N2C(=O)[C@@H](NC(=O)/C(=N\O)c3csc(N)n3)[C@H]2SC1 | 16 (≈ 40.5 µM)

tested on: Pseudomonas aeruginosa; assay: In vitro minimum inhibitory concentration required to produce antibacterial activity against Pseudomonas aeruginosa ATCC 27853; format: functional; procedure, shortened: as §1

MIC [µg/mL] | SMILES
> 32 | COc1cccc(CN2CC/C(=C\C3=C(C(=O)O)N4C(=O)[C@@H](NC(=O)/C(=N\O)c5csc(N)n5)[C@H]4SC3)C2=O)c1
16 (≈ 26.6 µM) | CC(C)CO/N=C(\C(=O)N[C@@H]1C(=O)N2C(C(=O)O)=C(/C=C3\CCN(CC(F)(F)F)C3=O)CS[C@H]12)c1csc(N)n1
8 (≈ 13.6 µM) | C=CCO/N=C(\C(=O)N[C@@H]1C(=O)N2C(C(=O)O)=C(/C=C3\CCN(CC(F)(F)F)C3=O)CS[C@H]12)c1csc(N)n1
> 32 | Nc1nc(/C(=N/O)C(=O)N[C@@H]2C(=O)N3C(C(=O)O)=C(/C=C4\CCN(CC(=O)O)C4=O)CS[C@H]23)cs1
> 16 | Nc1nc(/C(=N/O)C(=O)N[C@@H]2C(=O)N3C(C(=O)O)=C(/C=C4\CCNC4=O)CS[C@H]23)cs1
16 (≈ 30.4 µM) | Nc1nc(/C(=N/O)C(=O)N[C@@H]2C(=O)N3C(C(=O)O)=C(/C=C4\CN(c5ccccc5)C4=O)CS[C@H]23)cs1

SMILES | MIC [µg/mL]
C=CC1=C(C(=O)O)N2C(=O)[C@@H](NC(=O)/C(=N\O)c3csc(N)n3)[C@H]2SC1 | > 32

tested on: Staphylococcus aureus; assay: In vitro minimum inhibitory concentration required to produce antibacterial activity against Staphylococcus aureus 743 MRSA; format: functional; procedure, shortened: as §1

MIC [µg/mL] | SMILES
8 (≈ 13.7 µM) | COc1cccc(CN2CC/C(=C\C3=C(C(=O)O)N4C(=O)[C@@H](NC(=O)/C(=N\O)c5csc(N)n5)[C@H]4SC3)C2=O)c1
4 (≈ 6.64 µM) | CC(C)CO/N=C(\C(=O)N[C@@H]1C(=O)N2C(C(=O)O)=C(/C=C3\CCN(CC(F)(F)F)C3=O)CS[C@H]12)c1csc(N)n1
4 (≈ 6.82 µM) | C=CCO/N=C(\C(=O)N[C@@H]1C(=O)N2C(C(=O)O)=C(/C=C3\CCN(CC(F)(F)F)C3=O)CS[C@H]12)c1csc(N)n1
> 32 | Nc1nc(/C(=N/O)C(=O)N[C@@H]2C(=O)N3C(C(=O)O)=C(/C=C4\CCN(CC(=O)O)C4=O)CS[C@H]23)cs1
8 (≈ 17.2 µM) | Nc1nc(/C(=N/O)C(=O)N[C@@H]2C(=O)N3C(C(=O)O)=C(/C=C4\CCNC4=O)CS[C@H]23)cs1
8 (≈ 15.2 µM) | Nc1nc(/C(=N/O)C(=O)N[C@@H]2C(=O)N3C(C(=O)O)=C(/C=C4\CN(c5ccccc5)C4=O)CS[C@H]23)cs1

SMILES | MIC [µg/mL]
C=CC1=C(C(=O)O)N2C(=O)[C@@H](NC(=O)/C(=N\O)c3csc(N)n3)[C@H]2SC1 | 16 (≈ 40.5 µM)

tested on: Staphylococcus aureus; assay: In vitro minimum inhibitory concentration required to produce antibacterial activity against Staphylococcus aureus 887MSSA; format: functional; procedure, shortened: as §1

MIC [µg/mL] | SMILES
1 (≈ 1.71 µM) | COc1cccc(CN2CC/C(=C\C3=C(C(=O)O)N4C(=O)[C@@H](NC(=O)/C(=N\O)c5csc(N)n5)[C@H]4SC3)C2=O)c1
8 (≈ 13.3 µM) | CC(C)CO/N=C(\C(=O)N[C@@H]1C(=O)N2C(C(=O)O)=C(/C=C3\CCN(CC(F)(F)F)C3=O)CS[C@H]12)c1csc(N)n1
4 (≈ 6.82 µM) | C=CCO/N=C(\C(=O)N[C@@H]1C(=O)N2C(C(=O)O)=C(/C=C3\CCN(CC(F)(F)F)C3=O)CS[C@H]12)c1csc(N)n1
16 (≈ 30.6 µM) | Nc1nc(/C(=N/O)C(=O)N[C@@H]2C(=O)N3C(C(=O)O)=C(/C=C4\CCN(CC(=O)O)C4=O)CS[C@H]23)cs1
1 (≈ 2.15 µM) | Nc1nc(/C(=N/O)C(=O)N[C@@H]2C(=O)N3C(C(=O)O)=C(/C=C4\CCNC4=O)CS[C@H]23)cs1
0.5 (≈ 0.95 µM) | Nc1nc(/C(=N/O)C(=O)N[C@@H]2C(=O)N3C(C(=O)O)=C(/C=C4\CN(c5ccccc5)C4=O)CS[C@H]23)cs1

SMILES | MIC [µg/mL]
C=CC1=C(C(=O)O)N2C(=O)[C@@H](NC(=O)/C(=N\O)c3csc(N)n3)[C@H]2SC1 | 0.5 (≈ 1.26 µM)

tested on: Streptococcus pneumoniae; assay: In vitro minimum inhibitory concentration required to produce antibacterial activity against Streptococcus pneumoniae 1/37(pen r); format: functional; procedure, shortened: as §1

MIC [µg/mL] | SMILES
1 (≈ 1.71 µM) | COc1cccc(CN2CC/C(=C\C3=C(C(=O)O)N4C(=O)[C@@H](NC(=O)/C(=N\O)c5csc(N)n5)[C@H]4SC3)C2=O)c1
1 (≈ 1.66 µM) | CC(C)CO/N=C(\C(=O)N[C@@H]1C(=O)N2C(C(=O)O)=C(/C=C3\CCN(CC(F)(F)F)C3=O)CS[C@H]12)c1csc(N)n1
0.5 (≈ 0.852 µM) | C=CCO/N=C(\C(=O)N[C@@H]1C(=O)N2C(C(=O)O)=C(/C=C3\CCN(CC(F)(F)F)C3=O)CS[C@H]12)c1csc(N)n1
2 (≈ 3.83 µM) | Nc1nc(/C(=N/O)C(=O)N[C@@H]2C(=O)N3C(C(=O)O)=C(/C=C4\CCN(CC(=O)O)C4=O)CS[C@H]23)cs1
2 (≈ 4.31 µM) | Nc1nc(/C(=N/O)C(=O)N[C@@H]2C(=O)N3C(C(=O)O)=C(/C=C4\CCNC4=O)CS[C@H]23)cs1
4 (≈ 7.6 µM) | Nc1nc(/C(=N/O)C(=O)N[C@@H]2C(=O)N3C(C(=O)O)=C(/C=C4\CN(c5ccccc5)C4=O)CS[C@H]23)cs1

SMILES | MIC [µg/mL]
C=CC1=C(C(=O)O)N2C(=O)[C@@H](NC(=O)/C(=N\O)c3csc(N)n3)[C@H]2SC1 | 4 (≈ 10.1 µM)

tested on: Streptococcus pneumoniae; assay: Minimum inhibitory concentration for antibacterial activity against Streptococcus pneumoniae Q19 (pen s); format: functional; procedure, shortened: as §1

MIC [µg/mL] | SMILES
≤ 0.06 | COc1cccc(CN2CC/C(=C\C3=C(C(=O)O)N4C(=O)[C@@H](NC(=O)/C(=N\O)c5csc(N)n5)[C@H]4SC3)C2=O)c1
≤ 0.06 | CC(C)CO/N=C(\C(=O)N[C@@H]1C(=O)N2C(C(=O)O)=C(/C=C3\CCN(CC(F)(F)F)C3=O)CS[C@H]12)c1csc(N)n1
≤ 0.06 | C=CCO/N=C(\C(=O)N[C@@H]1C(=O)N2C(C(=O)O)=C(/C=C3\CCN(CC(F)(F)F)C3=O)CS[C@H]12)c1csc(N)n1
0.12 (≈ 0.23 µM) | Nc1nc(/C(=N/O)C(=O)N[C@@H]2C(=O)N3C(C(=O)O)=C(/C=C4\CCN(CC(=O)O)C4=O)CS[C@H]23)cs1
0.06 (≈ 0.129 µM) | Nc1nc(/C(=N/O)C(=O)N[C@@H]2C(=O)N3C(C(=O)O)=C(/C=C4\CCNC4=O)CS[C@H]23)cs1
0.5 (≈ 0.95 µM) | Nc1nc(/C(=N/O)C(=O)N[C@@H]2C(=O)N3C(C(=O)O)=C(/C=C4\CN(c5ccccc5)C4=O)CS[C@H]23)cs1

SMILES | MIC [µg/mL]
C=CC1=C(C(=O)O)N2C(=O)[C@@H](NC(=O)/C(=N\O)c3csc(N)n3)[C@H]2SC1 | 0.25 (≈ 0.632 µM)
